From ChEMBL document CHEMBL1156073, “Hydroxamic acids as a novel family of serine racemase inhibitors: mechanistic analysis reveals different modes of interaction with the pyridoxal-5'-phosphate cofactor” (J Med Chem, 2009)
One block for each compound: values may come before it. Calls of active or inactive are those of the source. No cut-off for these calls is given here.

Tests used:
[1] = Binding affinity to pyridoxal-5'-phosphate assessed as formation of syn- and anti-PLP-aldoxime by NMR spectroscopy
Procedure, shortened: (§1)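 Compound and PLP solutions prepared in 100 mM phosphate buffer in D2O, pD held near 8.0; chemical shifts followed by NMR after mixing.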

[2] = target: T1, L-serine dehydratase/L-threonine deaminase (Rattus norvegicus) (UniProt P09367); assay: Inhibition of rat SDH expressed in Escherichia coli BL21-RIL assessed as formation of pyruvate at 5 mM in phosphate buffer of pH 8 treated for 15 to 20 mins before addition of substrate by HPLC analysis in presence of 10 uM PLP
T1 sequence (whole entry): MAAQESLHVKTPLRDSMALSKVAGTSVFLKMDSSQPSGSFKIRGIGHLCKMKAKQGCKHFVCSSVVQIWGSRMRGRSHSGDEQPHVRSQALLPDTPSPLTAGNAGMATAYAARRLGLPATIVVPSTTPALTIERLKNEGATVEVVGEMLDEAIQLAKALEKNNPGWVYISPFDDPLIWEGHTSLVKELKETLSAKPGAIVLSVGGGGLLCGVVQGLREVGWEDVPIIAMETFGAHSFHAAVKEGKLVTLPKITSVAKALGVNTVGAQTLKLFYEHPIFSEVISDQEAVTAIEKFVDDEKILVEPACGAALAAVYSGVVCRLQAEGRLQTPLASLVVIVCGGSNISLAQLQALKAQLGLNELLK
Procedure, shortened: (§2)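 Enzyme in 50 mM phosphate buffer pH 8.0 with 10 μM PLP, preincubated with 5 mM inhibitor at room temperature for 15-20 min. Substrate added near KM: alanine racemase 5 mM D-alanine (L-alanine formed); SDH 50 mM L-serine (SDH partially purified, ~50%, from E. coli BL21-RIL); transaminase 5 mM L-aspartic acid plus 5 mM α-ketoglutarate. Products analysed by HPLC.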

[3] = Binding affinity to pyridoxal-5'-phosphate assessed as formation of PLP-aldoxime by ESI-MS analysis
Procedure, shortened: (§3)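 Compound weighed into PLP stock at about 1:1 molar ratio with PLP, with or without 200 mM ammonium sulfate pH 8.0. Mixture diluted 40- to 100-fold in water and analysed by ESI-MS in negative ion mode.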

[4] = target: T2, Serine racemase (Homo sapiens) (UniProt Q9GZT4); assay: Inhibition of human recombinant serine racemase assessed as formation of D-serine at 5 mM in phosphate buffer of pH 8 treated for 15 to 20 mins before addition of substrate by HPLC analysis in presence of 10 uM PLP
T2 sequence (whole entry): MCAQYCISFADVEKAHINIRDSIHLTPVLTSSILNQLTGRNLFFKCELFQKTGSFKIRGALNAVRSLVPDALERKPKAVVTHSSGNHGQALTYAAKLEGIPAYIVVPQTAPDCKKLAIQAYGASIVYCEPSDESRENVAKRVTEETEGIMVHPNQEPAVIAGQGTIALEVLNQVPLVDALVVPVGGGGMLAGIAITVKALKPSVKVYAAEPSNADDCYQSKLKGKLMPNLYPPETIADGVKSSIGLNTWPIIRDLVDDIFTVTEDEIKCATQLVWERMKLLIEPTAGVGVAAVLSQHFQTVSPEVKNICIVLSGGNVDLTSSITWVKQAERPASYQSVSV
Procedure, shortened: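 Recombinant human SR assayed as for mouse SR: pH 8.0 buffer with 10 μM PLP, 1 mM ATP, 1 mM MgCl2, 5 mM DTT, 5 mM L-serine and 5 mM compound. Incubated 30 min at 37 C, stopped with HClO4; D-serine measured by HPLC.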

[5] = Binding affinity to pyridoxal-5'-phosphate assessed as formation of PLP-aldoxime at 5 mM after 1 hr by UV/vis spectroscopy
Procedure, shortened: (§4)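 PLP and compound solutions in 100 mM phosphate buffer pH 8.0 mixed 1:1, giving 300 μM PLP and 5 mM compound final. Incubated 1 h at room temperature, then absorbance scanned from 310 to 500 nm.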

[6] = Chemical stability assessed as hydrolysis-associated hydroxylamine formation at 0.5 mM after 1 hr in phosphate buffer of pH 7.4; type: physicochemical; details: pH 7.4, 1 h, 500 µM
Procedure, shortened: (§5)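 Compound at 0.5 mM or 0.05 mM, diluted from fresh 10 mM stocks, held in 100 mM phosphate buffer pH 8.0 or 7.4 at room temperature for 0, 30 or 60 min. Picrylsulfonic acid then added; released hydroxylamine read as absorbance at 494 nm 15 min later.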

[7] = Binding affinity to pyridoxal-5'-phosphate assessed as compound remaining after 12 days by NMR spectroscopy; procedure, shortened: as §1
[8] = target: T3, Alanine racemase (Geobacillus stearothermophilus) (UniProt P10724); assay: Inhibition of Bacillus stearothermophilus alanine racemase assessed as formation of L-alanine at 5 mM in phosphate buffer of pH 8 treated for 15 to 20 mins before addition of substrate by HPLC analysis in presence of 10 uM PLP; procedure, shortened: as §2
T3 sequence (whole entry): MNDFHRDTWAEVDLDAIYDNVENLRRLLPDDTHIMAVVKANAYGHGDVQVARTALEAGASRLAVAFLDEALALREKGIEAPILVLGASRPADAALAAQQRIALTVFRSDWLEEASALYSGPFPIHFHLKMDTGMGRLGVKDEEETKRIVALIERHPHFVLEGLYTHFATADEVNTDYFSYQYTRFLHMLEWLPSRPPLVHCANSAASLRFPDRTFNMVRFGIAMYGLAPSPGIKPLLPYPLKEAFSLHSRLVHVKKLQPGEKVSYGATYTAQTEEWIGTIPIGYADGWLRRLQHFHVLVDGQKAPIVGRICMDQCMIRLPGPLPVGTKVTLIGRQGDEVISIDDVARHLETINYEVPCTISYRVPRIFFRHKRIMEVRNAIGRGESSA

[9] = Chemical stability assessed as hydrolysis-associated hydroxylamine formation at 0.5 mM after 1 hr in phosphate buffer of pH 8; type: physicochemical; details: pH 8, 1 h, 500 µM; procedure, shortened: as §5
[10] = Inhibition of broad-range bacterial transaminase assessed as formation of L-glutamic acid at 5 mM in phosphate buffer of pH 8 treated for 15 to 20 mins before addition of substrate by HPLC analysis in presence of 10 uM PLP; procedure, shortened: as §2
[11] = target: T4, Serine racemase (Mus musculus) (UniProt Q9QZX7); assay: Inhibition of mouse recombinant serine racemase expressed in Escherichia coli MC1061 assessed as formation of D-serine at 5 mM in phosphate buffer of pH 8 treated for 15 to 20 mins before addition of substrate by HPLC analysis in presence of 10 uM PLP
T4 sequence (whole entry): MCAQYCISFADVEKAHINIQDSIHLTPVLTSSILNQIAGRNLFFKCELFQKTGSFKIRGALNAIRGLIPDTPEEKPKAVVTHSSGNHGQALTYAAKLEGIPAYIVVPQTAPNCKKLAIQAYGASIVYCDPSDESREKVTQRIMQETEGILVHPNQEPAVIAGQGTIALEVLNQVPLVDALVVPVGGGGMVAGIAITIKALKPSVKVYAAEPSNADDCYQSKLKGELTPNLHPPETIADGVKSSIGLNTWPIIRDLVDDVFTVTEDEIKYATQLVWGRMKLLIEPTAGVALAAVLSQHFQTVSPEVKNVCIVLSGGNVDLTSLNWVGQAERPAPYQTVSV

[12] = target: T4, Serine racemase (Mus musculus); assay: Inhibition of mouse recombinant serine racemase expressed in Escherichia coli MC1061 assessed as formation of D-serine at 5 mM after 30 mins by HPLC analysis
Procedure, shortened: (§6)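 Mouse SR (E. coli MC1061, arabinose-induced, three-step chromatography, ~90% pure) incubated in pH 8.0 buffer with 10 μM PLP, 1 mM ATP, 1 mM MgCl2, 5 mM DTT. Screening used 5 mM L-serine and 5 mM test compound; IC50 runs varied inhibitor at 5 mM L-serine. 30 min at 37 C, stopped with 0.3 M HClO4; D-serine quantified by HPLC. Duplicate or triplicate runs.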

[13] = Binding affinity to pyridoxal-5'-phosphate assessed as formation of PLP-aldimine at active site by ESI-MS analysis; procedure, shortened: as §3
[14] = Binding affinity to 30 mM pyridoxal-5'-phosphate assessed as formation of PLP-aldimine by ESI-MS analysis
Serine racemase [15] = target: T5, Serine racemase (Mus musculus, UniProt Q9QZX7); assay: Inhibition of mouse recombinant serine racemase transfected in bacterial expression system
T5 sequence (Q9QZX7 whole entry): T4 sequence (whole entry)

[16] = target: T4, Serine racemase (Mus musculus); assay: Inhibition of mouse recombinant serine racemase expressed in Escherichia coli MC1061 assessed as formation of D-serine at 5 mM treated for 15 to 20 mins before addition of substrate by HPLC analysis in presence of increasing concentration of PLP
[17] = target: T4, Serine racemase (Mus musculus); assay: Inhibition of mouse recombinant serine racemase expressed in Escherichia coli MC1061 assessed as formation of D-serine at 5 mM after 30 mins by HPLC analysis in presence of 5 fold molar excess of MgCl2 over compound
[18] = target: T2, Serine racemase (Homo sapiens); assay: Inhibition of human recombinant serine racemase assessed as formation of D-serine at 5 mM treated for 15 to 20 mins before addition of substrate by HPLC analysis in presence of increasing concentration of PLP
[19] = Chemical stability assessed as hydrolysis-associated hydroxylamine formation at 0.05 mM after 1 hr in phosphate buffer of pH 7.4; type: physicochemical; details: pH 7.4, 1 h, 50 µM; procedure, shortened: as §5
Serine racemase [20] = target: T5, Serine racemase; assay: (§7) Inhibition of mouse recombinant serine racemase expressed in Escherichia coli MC1061 assessed as formation of D-serine after 30 mins by Linewaver-burk and Eadie-Hofstee plot analysis
Procedure, shortened: (§8)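 Mouse SR racemization at varied L-serine and inhibitor concentrations, pH 8.0, 10 μM PLP, 30 min at 37 C. End-point HPLC measured D-serine peak area relative to a glycine internal standard, in triplicate. Global nonlinear fit followed by linear transformation.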

[21] = Chemical stability assessed as hydrolysis-associated hydroxylamine formation at 0.05 mM after 1 hr in phosphate buffer of pH 8; type: physicochemical; details: pH 8, 1 h, 50 µM; procedure, shortened: as §5
Serine racemase [22] = target: T5, Serine racemase; assay: Inhibition of mouse recombinant serine racemase expressed in Escherichia coli MC1061 assessed as formation of D-serine after 30 mins by HPLC analysis; procedure, shortened: as §6
[23] = Binding affinity to pyridoxal-5'-phosphate assessed as PLP-amino acid Schiff base interaction at 5 mM after 1 hr by UV/vis spectroscopy; procedure, shortened: as §4
[24] = Binding affinity to 4-5 mM pyridoxal-5'-phosphate assessed as formation of PLP-aldimine by ESI-MS analysis; procedure, shortened: as §3
[25] = Binding affinity to pyridoxal-5'-phosphate assessed as formation of PLP-aldimine by NMR spectroscopy; procedure, shortened: as §1
[26] = Binding affinity to pyridoxal-5'-phosphate assessed as formation of syn- and anti-PLP-aldoxime after 20 hrs by NMR spectroscopy; procedure, shortened: as §1
[27] = target: T4, Serine racemase (Mus musculus); assay: as §7; procedure, shortened: as §8

Activity [1]: inactive
inhibition [2]: inactive
Activity [3]: inactive
inhibition [4]: inactive
Activity [5]: inactive
Stability [6]: Stable
Activity [7]: 20%
inhibition [8]: inactive
Stability [9]: Stable
inhibition [10]: inactive
inhibition [11]: inactive
inhibition [12]: inactive
Structure (SMILES): O=C(NO)C(=O)NO

Activity [13]: inactive
Activity [14]: Active
inhibition [12]: inactive
Structure (SMILES): NCC(=O)NO

Ki (Serine racemase [15]): 71 µM
Structure (SMILES): O=C(O)CC(=O)O [MALONIC ACID]

Activity [1]: Active
Activity [5]: inactive
inhibition [12]: inactive
Structure (SMILES): O=C(CCCCCCC(=O)Nc1ccccc1)NO

inhibition [12]: inactive
Structure (SMILES): O=C(NO)c1ccc(Cl)cc1

Activity [13]: inactive
Activity [14]: Active
inhibition [12]: inactive
Structure (SMILES): NC(CO)C(=O)NO (stereo not given)

Activity [1]: Active
Activity [3]: Active
Activity [5]: Active
inhibition [16]: inactive
inhibition [17]: Active
inhibition [18]: inactive
Stability [19]: Unstable
inhibition [11]: Active
Ki (Serine racemase [20]): 417 µM
Stability [21]: Unstable
IC50 (Serine racemase [22]): 370 µM
Structure (SMILES): O=C(CC(=O)NO)NO [MALONODIHYDROXAMIC ACID]

inhibition [12]: inactive
Structure (SMILES): O=C(NO)c1ccc([N+](=O)[O-])cc1

inhibition [12]: inactive
Structure (SMILES): Nc1ccc(C(=O)NO)cc1

Activity [1]: Active
Activity [3]: inactive
Activity [5]: inactive
inhibition [12]: inactive
Structure (SMILES): CC(=O)NO

inhibition [2]: Active
inhibition [4]: Active
Activity [5]: Active
inhibition [8]: inactive
Activity [23]: Active
inhibition [10]: inactive
Activity [24]: Active
inhibition [11]: Active
Activity [25]: Active
IC50 (Serine racemase [22]): 1300 µM
Structure (SMILES): N[C@@H](CC(=O)NO)C(=O)O

Activity [3]: Active
Activity [5]: Active
Stability [19]: Unstable
Activity [26]: Active
Stability [21]: Unstable
IC50 (Serine racemase [22]): 170 µM
Structure (SMILES): O=C(CCCC(=O)NO)NO [GLUTARODIHYDROXAMIC ACID]

Ki (Serine racemase [15]): 43 µM
Structure (SMILES): N[C@@H](C(=O)O)[C@H](O)C(=O)O

Activity [13]: inactive
Activity [14]: Active
inhibition [12]: inactive
Structure (SMILES): CC(O)C(N)C(=O)NO (stereo not given)

Activity [14]: Active
Structure (SMILES): N[C@@H](CO)C(=O)O

Activity [1]: inactive
Activity [3]: inactive
Activity [5]: inactive
Stability [6]: Stable
Stability [9]: Stable
Activity [26]: inactive
inhibition [12]: inactive
Structure (SMILES): O=C(CCCCC(=O)NO)NO

Activity [1]: inactive
Activity [3]: inactive
Stability [6]: Stable
Stability [9]: Stable
Activity [26]: inactive
inhibition [12]: inactive
Structure (SMILES): O=C(CCCCCCC(=O)NO)NO [SUBEROHYDROXAMIC ACID]

Activity [1]: Active
Activity [3]: Active
Activity [5]: Active
inhibition [16]: inactive
inhibition [18]: inactive
Stability [19]: Unstable
inhibition [11]: Active
Ki [27]: 3.6 µM
Stability [21]: Unstable
IC50 (Serine racemase [22]): 90 µM
Structure (SMILES): O=C(CCC(=O)NO)NO [SUCCINODIHYDROXAMIC ACID]

Activity [14]: Active
Structure (SMILES): NCC(=O)O
